Laboratory results reported in PMC3254186 (Frontiers in Pharmacology, 2011).
Structures can show the parent of a compound that is named as a salt.

How the values were obtained:
Kir1.1 (S44D) = target: T1, Kir1.1 (S44D) (Rattus norvegicus, UniProt P35560, S44D); assay: Tl+ flux assay, tetracycline-inducible Kir1.1-S44D T-REx-HEK-293 cells; type: cell-based; conditions: IC50 Kir1.1, Tl+ flux, mean ± SEM (n = 3)
T1 sequence (P35560 1-391 S44D): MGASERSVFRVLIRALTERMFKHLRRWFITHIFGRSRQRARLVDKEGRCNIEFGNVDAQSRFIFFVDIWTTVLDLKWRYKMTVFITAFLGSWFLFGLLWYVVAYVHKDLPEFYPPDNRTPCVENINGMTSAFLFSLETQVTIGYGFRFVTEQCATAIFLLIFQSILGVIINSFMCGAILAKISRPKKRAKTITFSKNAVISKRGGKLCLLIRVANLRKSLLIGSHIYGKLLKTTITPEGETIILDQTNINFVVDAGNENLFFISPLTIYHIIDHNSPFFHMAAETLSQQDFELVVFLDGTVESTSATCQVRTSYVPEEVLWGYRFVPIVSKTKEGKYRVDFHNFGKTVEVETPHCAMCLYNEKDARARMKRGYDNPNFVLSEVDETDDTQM
How it was run: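 Monoclonal C1 T-REx-HEK-293 Kir1.1-S44D cells were grown in DMEM with 10% FBS, penicillin/streptomycin, 5 μg/mL blasticidin S and 250 μg/mL hygromycin. Channel expression was induced overnight with tetracycline. Cells were loaded with FluoZin-2 and pre-treated with test compound from 1:3 serial dilutions. Extracellular Tl+ was then added and fluorescence imaged kinetically at 20–23°C. CRC, mean ± SEM, n = 3.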

Kir7.1-M125R = target: T2, Kir7.1-M125R (Homo sapiens, UniProt O60928, M125R); assay: Tl+ flux assay, polyclonal Kir7.1-M125R T-REx-HEK-293 cells; type: cell-based
T2 sequence (O60928 1-360 M125R): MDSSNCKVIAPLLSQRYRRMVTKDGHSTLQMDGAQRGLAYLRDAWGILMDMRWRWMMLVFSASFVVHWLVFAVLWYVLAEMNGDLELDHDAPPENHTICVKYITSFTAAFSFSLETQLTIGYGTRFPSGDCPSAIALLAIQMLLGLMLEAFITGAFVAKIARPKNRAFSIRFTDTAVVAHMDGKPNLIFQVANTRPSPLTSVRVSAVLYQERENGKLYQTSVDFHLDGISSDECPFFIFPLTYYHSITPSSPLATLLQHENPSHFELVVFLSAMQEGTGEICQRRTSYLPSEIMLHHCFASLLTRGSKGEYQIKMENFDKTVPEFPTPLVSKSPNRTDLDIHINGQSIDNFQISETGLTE

Kir1.1 = conditions: read-out: Kir1.1 inhibitor potency; ref Lewis et al., [2009]; cited from earlier work
Kir7.1 = conditions: read-out: IC50 Kir7.1; ref Lewis et al., [2009]; cited from earlier work

| Compound | IC50 (Kir1.1 (S44D)) | also measured |
| --- | --- | --- |
| COc1cccc(Cn2c(=N)n(CC(O)COc3ccc(C)cc3)c3ccccc32)c1 (centres unmarked) [Compound 24, 1-(2-imino-3-(3-methoxybenzyl)-2,3-dihydro-1H-benzo[d]imidazol-1-yl)-3-(p-tolyloxy)propan-2-ol] | 13.7 ± 4.4 µM | – |
| Cc1cc(C)cc(OCC(O)Cn2c(=N)n(Cc3ccccc3)c3ccccc32)c1 (centres unmarked) [Compound 20, 1-(3-benzyl-2-imino-2,3-dihydro-1H-benzo[d]imidazol-1-yl)-3-(3,5-dimethylphenoxy)propan-2-ol] | 16 ± 2 µM | – |
| COc1cccc(OCC(O)Cn2c(=N)n(Cc3ccccc3)c3ccccc32)c1 (centres unmarked) [Compound 14, 1-(3-benzyl-2-imino-2,3-dihydro-1H-benzo[d]imidazol-1-yl)-3-(3-methoxyphenoxy)propan-2-ol] | 10.1 ± 2.9 µM | – |
| N=c1n(Cc2ccccc2)c2ccccc2n1CC(O)COc1ccccc1 (centres unmarked) [Compound 5, 1-(3-benzyl-2-imino-2,3-dihydro-1H-benzo[d]imidazol-1-yl)-3-phenoxypropan-2-ol] | 11.7 ± 4.1 µM | – |
| Cc1cc(OCC(O)Cn2c(=N)n(Cc3ccccc3)c3ccccc32)ccc1Br (centres unmarked) [Compound 16, 1-(3-benzyl-2-imino-2,3-dihydro-1H-benzo[d]imidazol-1-yl)-3-(4-bromo-3-methylphenoxy)propan-2-ol] | 8.53 ± 1.7 µM | – |
| N=c1n(Cc2ccccc2)c2ccccc2n1CC(O)COc1cc(F)cc(F)c1 (centres unmarked) [Compound 7, 1-(3-benzyl-2-imino-2,3-dihydro-1H-benzo[d]imidazol-1-yl)-3-(3,5-difluorophenoxy)propan-2-ol] | 7.57 ± 2.2 µM | – |
| O=[N+]([O-])c1ccc(CN2CCOCCOCCN(Cc3ccc([N+](=O)[O-])cc3)CCOCC2)cc1 [VU590, 7,13-bis[(4-nitrophenyl)methyl]-1,4,10-trioxa-7,13-diazacyclopentadecanedihydrochloride] | – | IC50 (Kir1.1): ~300 nM; IC50 (Kir7.1): ~8 µM |
| COc1ccc(OCC(O)Cn2c(=N)n(Cc3ccccc3)c3ccccc32)cc1 (centres unmarked) [Compound 13, 1-(3-benzyl-2-imino-2,3-dihydro-1H-benzo[d]imidazol-1-yl)-3-(4-methoxyphenoxy)propan-2-ol] | 12.7 ± 1.2 µM | – |
| N=c1n(Cc2ccccc2)c2ccccc2n1CC(O)COc1ccc(Cl)cc1Cl (centres unmarked) [Compound 2, 1-(3-benzyl-2-imino-2,3-dihydro-1H-benzo[d]imidazol-1-yl)-3-(2,4-dichlorophenoxy)propan-2-ol] | 7.07 ± 2.3 µM | – |
| N=c1n(Cc2ccccc2)c2ccccc2n1CC(O)COc1ccccc1Cl (centres unmarked) [Compound 15, 1-(3-benzyl-2-imino-2,3-dihydro-1H-benzo[d]imidazol-1-yl)-3-(2-chlorophenoxy)propan-2-ol] | 8.6 ± 1.2 µM | – |
| N=c1n(Cc2ccccc2)c2ccccc2n1CC(O)COc1ccc(Cl)cc1 (centres unmarked) [Compound 3, 1-(3-benzyl-2-imino-2,3-dihydro-1H-benzo[d]imidazol-1-yl)-3-(4-chlorophenoxy)propan-2-ol] | 6.57 ± 3.8 µM | – |
| N=c1n(Cc2ccccc2)c2ccccc2n1CC(O)CN1CCOCC1 (centres unmarked) [Compound 9, 1-(3-benzyl-2-imino-2,3-dihydro-1H-benzo[d]imidazol-1-yl)-3-morpholinopropan-2-ol] | > 100 µM | activity toward Kir7.1 (Kir7.1-M125R): lost activity |

Continued by falling IC50 (Kir1.1 (S44D)), values first:

| IC50 (Kir1.1 (S44D)) | Compound | also measured |
| --- | --- | --- |
| 19.3 ± 1.5 µM | COc1ccccc1OCC(O)Cn1c(=N)n(Cc2ccccc2)c2ccccc21 (centres unmarked) [Compound 21, 1-(3-benzyl-2-imino-2,3-dihydro-1H-benzo[d]imidazol-1-yl)-3-(2-methoxyphenoxy)propan-2-ol] | – |
| 15.7 ± 2.1 µM | N#Cc1ccc(OCC(O)Cn2c(=N)n(Cc3ccccc3)c3ccccc32)cc1 (centres unmarked) [Compound 12, 4-(3-(3-benzyl-2-imino-2,3-dihydro-1H-benzo[d]imidazol-1-yl)-2-hydroxypropoxy)benzonitrile] | – |
| 14.7 ± 2.1 µM | N=c1n(Cc2ccc(Cl)cc2)c2ccccc2n1CC(O)COc1ccccc1 (centres unmarked) [Compound 22, 1-(3-(4-chlorobenzyl)-2-imino-2,3-dihydro-1H-benzo[d]imidazol-1-yl)-3-phenoxypropan-2-ol] | – |
| 14.3 ± 1.5 µM | N#Cc1cc(F)cc(OCC(O)Cn2c(=N)n(Cc3ccccc3)c3ccccc32)c1 (centres unmarked) [Compound 19, 3-(3-(3-benzyl-2-imino-2,3-dihydro-1H-benzo[d]imidazol-1-yl)-2-hydroxypropoxy)-5-fluorobenzonitrile] | – |
| 13 ± 2.6 µM | Cc1ccc(OCC(O)Cn2c(=N)n(C)c3ccccc32)cc1 (centres unmarked) [Compound 25, 1-(2-imino-3-methyl-2,3-dihydro-1H-benzo[d]imidazol-1-yl)-3-(p-tolyloxy)propan-2-ol] | – |
| 11.9 ± 2.2 µM | Cc1ccccc1OCC(O)Cn1c(=N)n(Cc2ccccc2)c2ccccc21 (centres unmarked) [Compound 6, 1-(3-benzyl-2-imino-2,3-dihydro-1H-benzo[d]imidazol-1-yl)-3-(o-tolyloxy)propan-2-ol] | – |
| 11.7 ± 2.1 µM | N=c1n(Cc2ccccc2)c2ccccc2n1CC(O)COc1cccc(Cl)c1 (centres unmarked) [Compound 18, 1-(3-benzyl-2-imino-2,3-dihydro-1H-benzo[d]imidazol-1-yl)-3-(3-chlorophenoxy)propan-2-ol] | – |
| 11.2 ± 2.8 µM | Cc1cccc(OCC(O)Cn2c(=N)n(Cc3ccccc3)c3ccccc32)c1 (centres unmarked) [Compound 4, 1-(3-benzyl-2-imino-2,3-dihydro-1H-benzo[d]imidazol-1-yl)-3-(m-tolyloxy)propan-2-ol] | – |
| 8.27 ± 0.29 µM | N#Cc1ccc(F)c(OCC(O)Cn2c(=N)n(Cc3ccccc3)c3ccccc32)c1 (centres unmarked) [Compound 17, 3-(3-(3-benzyl-2-imino-2,3-dihydro-1H-benzo[d]imidazol-1-yl)-2-hydroxypropoxy)-4-fluorobenzonitrile] | – |
| 6.97 ± 2 µM | Cn1c(=N)n(CC(O)COc2ccc(C(F)(F)F)cc2)c2ccccc21 (centres unmarked) [Compound 26, 1-(2-imino-3-methyl-2,3-dihydro-1H-benzo[d]imidazol-1-yl)-3-(4-(trifluoromethyl)phenoxy)propan-2-ol] | – |
| 6.77 ± 1.7 µM | CC(C)c1ccc(OCC(O)Cn2c(=N)n(Cc3ccccc3)c3ccccc32)cc1 (centres unmarked) [Compound 8, 1-(3-benzyl-2-imino-2,3-dihydro-1H-benzo[d]imidazol-1-yl)-3-(4-isopropylphenoxy)propan-2-ol] | – |
| 6.53 ± 3.9 µM | N=c1n(Cc2ccc(Cl)cc2)c2ccccc2n1CC(O)COc1ccc(Cl)cc1 (centres unmarked) [Compound 23, 1-(3-(4-chlorobenzyl)-2-imino-2,3-dihydro-1H-benzo[d]imidazol-1-yl)-3-(4-chlorophenoxy)propan-2-ol] | – |
| 6.13 ± 0.23 µM | N=c1n(Cc2ccccc2)c2ccccc2n1CC(O)COc1ccc(Cc2ccccc2)cc1 (centres unmarked) [Compound 10, 1-(3-benzyl-2-imino-2,3-dihydro-1H-benzo[d]imidazol-1-yl)-3-(4-benzylphenoxy)propan-2-ol] | – |
| 5.23 ± 0.59 µM | N=c1n(Cc2ccccc2)c2ccccc2n1CC(O)COc1ccc(OCc2ccccc2)cc1 (centres unmarked) [Compound 11, 1-(3-benzyl-2-imino-2,3-dihydro-1H-benzo[d]imidazol-1-yl)-3-(4-(benzyloxy)phenoxy)propan-2-ol] | activity toward Kir7.1 (Kir7.1-M125R): lost activity |
